Residues, ends and D or L forms follow the SMILES beside them. No end group written: not given here. *: point of attachment. Cbz = O=C(OCc1ccccc1)*
Key:
AC/PKA pathway = details: cited from earlier work
AR55Q (polyQ-AR) [1] = experiment: Western blotting of upper AR isoform in HEK293T cells; assay type: cell-based, human; details: for accumulation of the upper AR isoform (p21Cip1 experiments) / effect on upper AR isoform upon overexpression of wtCDK2: HEK293T AR55Q; for accumulation of the upper AR isoform (p21Cip1 experiments): 5 or 100 nM OA, 10 μM forskolin, 100 nM PACAP, 24 hours; for effect on upper AR isoform upon overexpression of wtCDK2: 10 μM forskolin or 100 nM PACAP; for mobility of S96A and S96D phosphomutants: HEK293T, AR55Q-S96A, AR55Q-S96D, 100 nM PACAP (5 hours), SDS-PAGE, n = 4
SBMA MN-1 cells [2] = experiment: Trypan blue assay in MN-1 cells; assay type: cell-based, mouse; details: MN-1 cells expressing AR100Q, 100 nM PACAP, 96 hours, n = 8
Method in brief: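 MN-1 cells stably expressing AR100Q were grown in DMEM with 10% FBS, 2 mM L-glutamine and gentamicin 0.05 mg/ml at 37°C, 5% CO2. Cells were given DHT plus vehicle or 100 nM PACAP for 96 hours.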

polyQ-AR [3] = experiment: PolyQ-AR aggregation in HEK293T cells; assay type: cell-based, human; details: high–molecular weight species in stacking gel, SDS-PAGE; fig. S18
SBMA MN-1 cells [4] = experiment: Caspase 3 assay in MN-1 cells; assay type: cell-based, mouse; details: SBMA MN-1 cells (AR65Q), 48 hours
p21^Cip1 = experiment: p21Cip1 expression in cells; assay type: cell-based; details: fig. S13, A to D
CDK2/p21^Cip1 = experiment: Binding of CDK2 to p21Cip1 in SBMA cells; assay type: cell-based; details: fig. S13E
[5] = system: AR55Q phosphorylated at Ser^96; experiment: Western blotting of Ser96-phosphorylated AR in HEK293T cells; assay type: cell-based, human; details: 10 μM forskolin or 100 nM PACAP, 5 hours, n = 5 to 10
Method in brief: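 HEK293T cells expressing AR55Q or AR55Q-S96A were treated with 10 μM forskolin or 100 nM PACAP for 5 hours. Lysates were run on 7% SDS-PAGE and blotted to nitrocellulose. Blots were probed with antibodies to Ser96-phosphorylated and total AR and detected by chemiluminescence or infrared imaging. n = 9 to 10 and 5 independent experiments.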

[6] = cited from earlier work
cAMP = cAMP levels in vivo; design: species or system mouse; details: fig. S21; intranasal
[7] = cited from earlier work; remark: listed apart in the source
AR112Q (polyQ-AR) = experiment: PolyQ-AR aggregation in PC12 cells; assay type: cell-based, rat PC12 cells; details: doxycycline 10 μg/ml, 10 nM DHT, 10 μM forskolin, 24 hours, n = 3
[8] = system: cAMP (EPAC biosensor), SBMA MN-1 cells; experiment: BRET cAMP biosensor assay in MN-1 cells; assay type: cell-based, mouse; details: SBMA MN-1 cells (AR65Q); different concentrations of PACAP, 20 min; n = 4
Method in brief: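 MN-1 cells were transfected with an EPAC cAMP BRET biosensor (Renilla luciferase N-terminal, YFP C-terminal) 24 h after seeding. After another 24 h they were replated at 80,000 cells/well in phenol red–free MEM with 2% FBS, 10 mM Hepes and 2 mM glutamine, with or without 10 nM DHT for 24 h. Wells were read in PBS (Ca/Mg, 0.003% ascorbic acid) with 5 μM coelenterazine h for about 20 min after agonist; cAMP binding lowers the signal.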

healthy male subjects = details: cited from earlier work
[9] = system: animal models of AD, PD and HD; details: cited from earlier work
AR55Q (polyQ-AR) [10] = experiment: PolyQ-AR accumulation and turnover in HEK293T cells; assay type: cell-based, human
Method in brief: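 AR55Q was expressed in HEK293T cells (DMEM, 10% heat-inactivated FBS, 2 mM L-glutamine, 37°C, 5% CO2) by polyethylenimine transfection the day after plating. For turnover, cells got cycloheximide 10 μg/ml plus 10 μM forskolin; separately, empty vector or wtPKA plus 10 μM MG132 for 5 h. AR was immunoblotted after 7% SDS-PAGE against a β-tubulin loading control.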

AR100Q (polyQ-AR) [11] = experiment: Western blotting of upper AR isoform in MN-1 cells; assay type: cell-based, mouse motor neuron–derived MN-1 cells; details: 10 μM forskolin (5 hours); n = 3
polyQ-AR [12] = experiment: Atomic force microscopy of polyQ-AR oligomers; assay type: cell-based; details: Sf9 insect cells; 10 nM DHT and 10 μM forskolin, 24 hours; n = 15 to 25
AR100Q (polyQ-AR) [13] = experiment: Western blotting of upper AR isoform in primary cortical neurons; assay type: cell-based, rat primary cortical neurons; details: 10 μM forskolin (5 hours); n = 4
Method in brief: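 Cortical neurons came from embryonic day 18 Sprague-Dawley rats, dissociated with papain/DNase/cysteine and plated at 40,000 cells/cm² on poly-L-lysine in Neurobasal/B-27/GlutaMAX. At 6–7 DIV they were transduced with lentivirus (MOI 10) expressing AR24Q or AR100Q plus EGFP. Neurons were treated with 10 μM forskolin for 5 h, and AR upper and lower isoforms were immunoblotted with loading controls; n = 4.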

PAC1 receptor = details: cited from earlier work
AR = details: cited from earlier work

For “vasoactive intestinal peptide (HSDAVFTDNYTRLRKQMAVKKYLNSILN; ends and bridges not checked; UniProt P01282 125-152, looked up) [VIP]”, the “activation of AC” value (AC/PKA pathway) is given as “reduced ability to activate AC” and the “accumulation of the upper isoform of polyQ-AR, VIP” value (AR55Q (polyQ-AR) [1]; fig. S3) is given as “does not modify”.

For “pituitary adenylyl cyclase activating polypeptide [PACAP]”, the cell death (SBMA MN-1 cells [2]) is listed as “significantly reduced”, the “polyQ-AR aggregation, HEK293T cells” value (polyQ-AR [3]) is listed as “reduced” and the “activation of AC” value (AC/PKA pathway) is listed as “potent activator”. For the same compound, the “accumulation of the upper AR isoform (p21Cip1 experiments)” value (AR55Q (polyQ-AR) [1]; n = 3) was “decreased accumulation”, the “effect on upper AR isoform upon overexpression of wtCDK2” value (AR55Q (polyQ-AR) [1]; 5 hours, n = 3) was “blocked” and the “reduction of the accumulation of the upper isoform of polyQ-AR” value (AR55Q (polyQ-AR) [1]; HEK293T expressing AR55Q, 10 nM DHT and 100 nM PACAP, 5 hours, n = 9) was 35%. For the same compound, the “mobility of S96A and S96D phosphomutants” value (AR55Q (polyQ-AR) [1]) was “not affected”, the “caspase 3 activity, PACAP” value (SBMA MN-1 cells [4]; 100 nM PACAP, n = 3, through activation of PKA) was “significantly reduced” and the “expression of p21Cip1” value (p21^Cip1) was “induced the expression”. For the same compound, the “binding of CDK2 to p21Cip1” value (CDK2/p21^Cip1) was “increased the binding”, the “amount of polyQ-AR phosphorylated at Ser96” value [5] was “significantly reduced” and the “penetration into target tissues” value [6] was “scarce penetration into target tissues”. The “cAMP production in vivo, PACAP” value (cAMP) was “induces cAMP production in vivo”, the “degradation in the blood” value [7] was “rapidly degraded in the blood” and the metabolic stability [7] was “poor metabolic stability”. The “polyQ-AR aggregation, PC12 cells” value (AR112Q (polyQ-AR)) was “reduced” and the “dose dependence of cAMP release” value [8] was “dose-dependent”.

For “PACAP38: main PACAP peptide in mammals (137061-48-4, Calbiochem)”, the “stimulation of cAMP production” value (AC/PKA pathway; general statement in discussion, no reference given) is given as “stimulate cAMP production”, the “tolerability, intranasal administration” value (healthy male subjects) is given as “well tolerated” and the neuroprotective effects [9] is given as “strong neuroprotective effects”.

For `CC(C)C[C@@H](C=O)NC(=O)[C@H](CC(C)C)NC(=O)[C@H](CC(C)C)NC(=O)OCc1ccccc1` [MG132] (Cbz-Leu-Leu-Leu-aldehyde), the “effect of PKA and OA on polyQ-AR” value (AR55Q (polyQ-AR) [10]; HEK293T AR55Q, 10 μM MG132 (5 hours), n = 3) was “abolished”.

In the case of `C=C[C@@]1(C)CC(=O)[C@]2(O)[C@@]3(C)[C@@H](O)CCC(C)(C)[C@@H]3[C@H](O)[C@H](OC(C)=O)[C@@]2(C)O1` [forskolin], the “upper-isoform accumulation of polyQ-AR, MN-1 cells” value (AR100Q (polyQ-AR) [11]) is reported as “decreased”, the “polyQ-AR aggregation, HEK293T cells” value (polyQ-AR [3]) is reported as “reduced” and the “reduction of polyQ-AR accumulation” value (AR55Q (polyQ-AR) [10]; HEK293T AR55Q, 10 μM forskolin, cycloheximide 10 μg/ml, n = 5) is reported as 80%. For the same compound, the AR transcript levels (AR55Q (polyQ-AR) [10]; fig. S19C) was “without altering”, the “shift from annular to fibrillar oligomers caused by polyQ expansion” value (polyQ-AR [12]) was “reversed” and the “accumulation of the upper AR isoform (p21Cip1 experiments)” value (AR55Q (polyQ-AR) [1]; n = 3) was “decreased accumulation”. The “effect on upper AR isoform upon overexpression of wtCDK2” value (AR55Q (polyQ-AR) [1]; 5 hours, n = 3) was “blocked”, the “accumulation of the upper isoform of polyQ-AR” value (AR55Q (polyQ-AR) [1]; HEK293T expressing AR55Q, 10 nM DHT and 10 μM forskolin, 5 hours, n = 3) was “decreased the accumulation” and the “mobility of S96A and S96D phosphomutants” value (AR55Q (polyQ-AR) [1]) was “not affected”. For the same compound, the “upper-isoform accumulation of polyQ-AR, primary rat cortical neurons” value (AR100Q (polyQ-AR) [13]) was “decreased”, the “caspase 3 activity, forskolin” value (SBMA MN-1 cells [4]; 10 μM forskolin, n = 6 to 9) was “significant decrease” and the “expression of p21Cip1” value (p21^Cip1) was “induced the expression”. For the same compound, the “binding of CDK2 to p21Cip1” value (CDK2/p21^Cip1) was “increased the binding”, the “amount of polyQ-AR phosphorylated at Ser96” value [5] was “significantly reduced” and the “polyQ-AR aggregation, PC12 cells” value (AR112Q (polyQ-AR)) was “reduced”.

With `CC[C@H](CO)Nc1nc(NCc2ccccc2)c2ncn(C(C)C)c2n1` [Roscovitine, roscovitine] the “accumulation of the upper isoform of polyQ-AR, phosphatase/kinase inhibitors” value (AR55Q (polyQ-AR) [1]; HEK293T expressing AR55Q, fig. S5, S6) was “specifically decreased the accumulation”.

In the case of `C=C1[C@@H](O)[C@@H]2O[C@]3(CC[C@H](/C=C/[C@@H](C)[C@@H]4CC(C)=C[C@@]5(O[C@H](C[C@@](C)(O)C(=O)O)CC[C@H]5O)O4)O3)CC[C@H]2O[C@@H]1[C@@H](O)C[C@H](C)[C@H]1O[C@@]2(CCCCO2)CC[C@H]1C` [Okadaic acid], the “accumulation of the upper AR isoform (p21Cip1 experiments)” value (AR55Q (polyQ-AR) [1]; n = 3) is reported as “decreased accumulation”, the “expression of p21Cip1” value (p21^Cip1) is reported as “induced the expression” and the “binding of CDK2 to p21Cip1” value (CDK2/p21^Cip1) is reported as “increased the binding”.

In the case of “acetyl–[Ala^15, Ala^20]PACAP1–38–propylamide [Peptide 6]”, the PAC1 receptor agonism (PAC1 receptor) is given as “superagonist”.

For `C[C@]12CCC(=O)C[C@@H]1CC[C@@H]1[C@@H]2CC[C@]2(C)[C@@H](O)CC[C@@H]12` [DHT, dihydrotestosterone], the “accumulation of the upper AR isoform, increase” value (AR55Q (polyQ-AR) [1]) is given as “about 1.2 fold” and the AR stabilization (AR) is given as “stabilizes”.
